The text below walks through data of ChEMBL document CHEMBL1133219, “Design and evaluation of dihydroisoquinolines as potent and orally bioavailable human cytomegalovirus inhibitors” (Bioorg Med Chem Lett, 2000).

Converted amounts (≈) assume the structure as drawn.

One series deals with Hs68. In words: Cytotoxic activity in Hs 68 cell line by inhibition of cell proliferation. It counts as functional. To be noted: Homo sapiens.
For the next series, the system named is Human betaherpesvirus 5. In words: Antiviral activity determined against human cytomegalovirus (HCMV) in Hs 68 cell line by plaque reduction assay. Format: functional, organism-based. The conditions noted are these: Human betaherpesvirus 5, Hs68.
The subject of series [1] is Mus musculus. Kind of series: The area under concentration-time curve(AUC) was determined at 5 mg/kg of compound dose, administered intravenously in mice. Format: ADME, organism-based. Further details: dose 5 mg/kg, route intravenous. The conditions noted are these: in vivo, iv. A digest of the protocol: (§1)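 Mice dosed po or iv, and plasma sampled over time. Non-compartmental analysis of mean plasma concentrations gave Cmax, AUC and t1/2. AUC taken by linear trapezoidal method from zero to last sample, extrapolated to infinity with terminal slope λz. t1/2 = 0.693/λz. Mean of triplicates (SD<8%).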

The nature of series [2]: Pharmacokinetic studies were carried out in vivo after administration of compound at 5 mg/kg intravenously in mice. The conditions noted are these: mouse, iv. Format: ADME, organism-based. Further details: dose 5 mg/kg, route intravenous. The gist of the method:
as §1

A short description of series [3]: Pharmacokinetic studies were carried out in vivo after administration of compound at 50 mg/kg perorally in mice. Format: ADME, organism-based. Also on record: dose 50 mg/kg, route oral. The conditions noted are these: mouse, po. A digest of the protocol: as §1
The subject of series [4] is Mus musculus. In words: The area under concentration-time curve(AUC) was determined at 50 mg/kg of compound dose, administered perorally in mice. Also on record: dose 50 mg/kg, route oral. It counts as ADME, organism-based. To be noted: in vivo, po. A digest of the protocol: as §1
Series [5] can be described thus: (§2) Half life was evaluated at 50 mg/kg of compound dose, administered perorally in mice. Format: ADME, organism-based. Also on record: dose 50 mg/kg, route oral. The conditions noted are these: mouse, in vivo, po. The gist of the method: (§3)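 Mouse PK with plasma levels after oral dosing. Mean plasma data analysed non-compartmentally. Terminal slope (λz) obtained from the concentration-time curve, and t1/2 taken as 0.693/λz. Data are means of triplicates (SD<8%).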

Series [6] can be described thus: Pharmacokinetic studies were carried out in vivo after administration of compound at 50 mg/kg intravenously in mice. Further details: dose 50 mg/kg, route intravenous. To be noted: mouse, iv. Format: ADME, organism-based. The gist of the method:
as §1

Series [7] can be described thus: Percent oral bioavailability was determined after administration of compound at 50 mg/kg perorally in mice. It counts as ADME, organism-based. The conditions noted are these: mouse, in vivo, read-out: BA. The gist of the method:
(§4)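 Mouse PK comparing oral and intravenous dosing. AUC estimated by linear trapezoid from time zero to last sample, extrapolated to infinity via terminal slope. Oral bioavailability calculated as AUCpo,0-∞/AUCiv,0-∞ at the corresponding dose. Mean of triplicate data (SD<8%).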

Series [8] relates to Mus musculus. In words: The area under concentration-time curve(AUC) was determined at 5 mg/kg of compound dose, administered perorally in mice. It counts as ADME, organism-based. Further details: dose 5 mg/kg, route oral. To be noted: in vivo, po. A digest of the protocol:
as §1

Series [9] in a line: Percent oral bioavailability was determined after administration of compound at 5 mg/kg perorally in mice. It counts as ADME, organism-based. To be noted: mouse, in vivo, read-out: BA. The gist of the method: as §4
Series [10] has as its system Mus musculus. Kind of series: Half life was evaluated at 5 mg/kg of compound dose, administered intravenously in mice. The conditions noted are these: in vivo, iv.
Series [11] can be described thus: Pharmacokinetic studies were carried out in vivo after administration of compound at 5 mg/kg perorally in mice. Format: ADME, organism-based. Also on record: dose 5 mg/kg, route oral. To be noted: mouse, po. A digest of the protocol:
as §1

Series [12] is described as follows: Half life was evaluated at 5 mg/kg of compound dose, administered perorally in mice. The conditions noted are these: mouse, in vivo, po. Format: ADME, organism-based. Also on record: dose 5 mg/kg, route oral. A digest of the protocol: as §3
Series [13] relates to Mus musculus. The series is described as §2. Further details: dose 50 mg/kg, route oral. It counts as ADME, organism-based. The conditions noted are these: in vivo, po. The gist of the method:
as §3

Series [14] relates to Mus musculus. Kind of series: The area under concentration-time curve(AUC) was determined at 50 mg/kg of compound dose, administered intravenously in mice. Also on record: dose 50 mg/kg, route intravenous. The conditions noted are these: in vivo, iv. Format: ADME, organism-based. A digest of the protocol:
as §1

In the series with Hs68, `COc1ccccc1CNC(=O)c1ccc2c[n+]([O-])ccc2n1` returned a CC50 of 100 µg/mL (≈ 323 µM). In the series with Human betaherpesvirus 5, this compound showed a concentration for half-maximal inhibition (IC50) above 25 µg/mL.

In turn, `COc1ccccc1CNC(=O)c1ccc2c(N)nccc2n1` displayed a CC50 in the series on Hs68 of around 12.5 µg/mL (≈ 40.5 µM). In addition, in the series with Human betaherpesvirus 5, the half-maximal inhibitory concentration (IC50) was around 10 µg/mL (≈ 32.4 µM).

`COc1ccccc1CNC(=O)c1ccc2c(C)nccc2n1`: the CC50 in the series on Hs68 is above 25 µg/mL. Moreover, in the series on Human betaherpesvirus 5, the 50% inhibitory concentration (IC50) was above 10 µg/mL.

In the series on Hs68, `COc1ccccc1CNC(=O)c1ccc2c(OC)nccc2n1` had a CC50 above 50 µg/mL. The compound further displayed a half-maximal inhibitory concentration (IC50) in the series on Human betaherpesvirus 5 above 25 µg/mL.

As for `COc1ccccc1CNC(=O)C1=Cc2ccncc2CC1`, the figures for the AUC with Mus musculus [1] and in the series with Mus musculus [4] were 57 ug m-1 min-1 and 734 ug m-1 min-1, respectively. Further, the Cmax in series [2] stood at 6940 ng/mL; in series [3], 12500 ng/mL. In the series with Hs68, this compound yielded a CC50 above 50 µg/mL. In [5], the half-life stood at 42.3 min. Moreover, the IC50 in the series with Human betaherpesvirus 5 came to 0.64 µg/mL (≈ 2.17 µM).

`O=C(NCCc1c[nH]c2ccccc12)C1=Cc2ccncc2CC1`: the Cmax in series [6] stood at 57800 ng/mL; in series [2], 5560 ng/mL; in series [3], 15100 ng/mL; in series [11], 600 ng/mL. For the same compound, the AUC was found to be 94 ug m-1 min-1 in the series on Mus musculus [1], 21 ug m-1 min-1 in the series on Mus musculus [8], 1762 ug m-1 min-1 in the series on Mus musculus [4] and 2914 ug m-1 min-1 with Mus musculus [14]. Moreover, the values for the bioavailability in series [7] and in series [9] were 60.4% and 22.5%, respectively. Half-maximal cytotoxicity in the series with Hs68 (CC50) was put at 5 µg/mL (≈ 15.8 µM). Also, the figures for the T1/2 in the series on Mus musculus [10] and in the series on Mus musculus [13] were 14.2 min and 43.9 min, respectively. Besides, the values for the half-life in series [12] and in series [5] were 15.2 min and 72.5 min, respectively. Besides, in the series on Human betaherpesvirus 5, half-maximal inhibition (IC50) was put at 0.1 µg/mL (≈ 0.315 µM).

`CC(C)Oc1ccccc1CNC(=O)C1=Cc2ccncc2CC1` yielded a CC50 in the series on Hs68 of 12.5 µg/mL (≈ 38.8 µM). In addition, in the series on Human betaherpesvirus 5, the IC50 amounted to 0.68 µg/mL (≈ 2.11 µM).

As to `O=C(NCCc1cccs1)C1=Cc2ccncc2CC1`, the midpoint of cytotoxicity in the series with Hs68, the CC50, lay at 15 µg/mL (≈ 52.7 µM). In addition, in the series with Human betaherpesvirus 5, half-maximal inhibition (IC50) was put at 0.17 µg/mL (≈ 0.598 µM).

As to `O=C(NCCc1ccccc1)C1=Cc2ccncc2CC1`, in the series on Hs68, the CC50 is 25 µg/mL (≈ 89.8 µM). The compound also displayed an IC50 in the series on Human betaherpesvirus 5 of 0.71 µg/mL (≈ 2.55 µM).

`COc1ccccc1CNC(=O)c1ccc2c(Br)nccc2n1` gave a CC50 in the series on Hs68 of around 25 µg/mL (≈ 67.2 µM). This compound yielded a 50% inhibitory concentration (IC50) in the series on Human betaherpesvirus 5 above 25 µg/mL.

In the series with Hs68, `COc1ccccc1CNC(=O)c1ccc2c(Cl)nccc2n1` registered a CC50 of around 3.2 µg/mL (≈ 9.76 µM). This compound yielded an IC50 in the series with Human betaherpesvirus 5 above 10 µg/mL.

The compound `COc1ccccc1CNC(=O)c1ccc2c(F)nccc2n1` registered a half-maximal cytotoxic concentration (CC50) with Hs68 of around 10 µg/mL (≈ 32.1 µM). Further, the IC50 in the series on Human betaherpesvirus 5 is around 10 µg/mL (≈ 32.1 µM).

Turning to `COc1ccccc1CNC(=O)C1CCc2cnccc2C1` (centres undefined), the CC50 in the series on Hs68 is 100 µg/mL (≈ 337 µM). The IC50 in the series with Human betaherpesvirus 5 is 25 µg/mL (≈ 84.4 µM).

With `COc1ccc(OC)c(CCNC(=O)C2=Cc3ccncc3CC2)c1`, the CC50 in the series with Hs68 is above 50 µg/mL. The same compound gave a concentration for half-maximal inhibition (IC50) in the series with Human betaherpesvirus 5 of 0.23 µg/mL (≈ 0.68 µM).

With `COc1ccccc1CCNC(=O)C1=Cc2ccncc2CC1`, the half-maximal cytotoxic concentration (CC50) in the series with Hs68 is above 25 µg/mL. The compound further had an IC50 in the series with Human betaherpesvirus 5 of 10 µg/mL (≈ 32.4 µM).
